Activity calls are given as the source filed them. The calls are words filed in the database; no cut-off is given here.
Experiments:
[1] = system: NCI-H1975; test: Antiproliferative activity against human NCI-H1975 cells incubated for 72 hrs by MTT assay; assay type: functional, cell-based; conditions: NCI-H1975, 72 h
[2] = system: NCI-H1975; test: Induction of apoptosis in human NCI-H1975 cells assessed as viable cells at 0.5 uM incubated for 48 hrs by propidium iodide and annexin-V FITC staining based flow cytometry (Rvb =88.95% ); assay type: functional; conditions: read-out: Activity
[3] = system: NCI-H1975; test: Induction of apoptosis in human NCI-H1975 cells assessed as increase in cleaved-caspase 8 level at 0.5 to 5 uM after 48 hrs by Western blot analysis; assay type: functional, cell-based; conditions: dose 0.5-5 µM
How it was run: (§1)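 Cells were treated with compound for 48 h and lysed on ice for 30 min in RIPA buffer with protease and phosphatase inhibitors. Lysates were cleared at 14000 g, 4 °C, and protein quantified by BCA. Samples were boiled in loading buffer, run on 10–12% SDS-PAGE and transferred to PVDF. Membranes were blocked 2 h, incubated in primary antibody overnight at 4 °C, then in secondary antibody 2 h at room temperature.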

[4] = system: NCI-H1975; test: Antiinvasive activity against human NCI-H1975 cells measured after 72 hrs by crystal violet dye-based transwell assay; assay type: functional, cell-based; conditions: dose 0.5-5 µM
How it was run: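 NCI-H1975 cells, 1 × 10⁴/well, seeded in serum-free medium in the upper chamber of a transwell insert. The lower chamber held 10% FBS medium with compound at the indicated dilutions, for 72 h. Non-invading cells were swabbed off. Cells on the membrane underside were fixed in 10% buffered formalin for 1 h, stained with crystal violet for 1 h, and imaged in three random fields.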

[5] = target: T1, Epidermal growth factor receptor (Homo sapiens, UniProt P00533); test: Inhibition of EGFR in human NCI-H1975 cells assessed as reduction in EGFR phosphorylation at Tyr-1068 residues after 48 hrs by Western blot analysis; assay type: cell-based; conditions: dose 0.5-5 µM; how it was run: as §1
T1 sequence (P00533 whole entry): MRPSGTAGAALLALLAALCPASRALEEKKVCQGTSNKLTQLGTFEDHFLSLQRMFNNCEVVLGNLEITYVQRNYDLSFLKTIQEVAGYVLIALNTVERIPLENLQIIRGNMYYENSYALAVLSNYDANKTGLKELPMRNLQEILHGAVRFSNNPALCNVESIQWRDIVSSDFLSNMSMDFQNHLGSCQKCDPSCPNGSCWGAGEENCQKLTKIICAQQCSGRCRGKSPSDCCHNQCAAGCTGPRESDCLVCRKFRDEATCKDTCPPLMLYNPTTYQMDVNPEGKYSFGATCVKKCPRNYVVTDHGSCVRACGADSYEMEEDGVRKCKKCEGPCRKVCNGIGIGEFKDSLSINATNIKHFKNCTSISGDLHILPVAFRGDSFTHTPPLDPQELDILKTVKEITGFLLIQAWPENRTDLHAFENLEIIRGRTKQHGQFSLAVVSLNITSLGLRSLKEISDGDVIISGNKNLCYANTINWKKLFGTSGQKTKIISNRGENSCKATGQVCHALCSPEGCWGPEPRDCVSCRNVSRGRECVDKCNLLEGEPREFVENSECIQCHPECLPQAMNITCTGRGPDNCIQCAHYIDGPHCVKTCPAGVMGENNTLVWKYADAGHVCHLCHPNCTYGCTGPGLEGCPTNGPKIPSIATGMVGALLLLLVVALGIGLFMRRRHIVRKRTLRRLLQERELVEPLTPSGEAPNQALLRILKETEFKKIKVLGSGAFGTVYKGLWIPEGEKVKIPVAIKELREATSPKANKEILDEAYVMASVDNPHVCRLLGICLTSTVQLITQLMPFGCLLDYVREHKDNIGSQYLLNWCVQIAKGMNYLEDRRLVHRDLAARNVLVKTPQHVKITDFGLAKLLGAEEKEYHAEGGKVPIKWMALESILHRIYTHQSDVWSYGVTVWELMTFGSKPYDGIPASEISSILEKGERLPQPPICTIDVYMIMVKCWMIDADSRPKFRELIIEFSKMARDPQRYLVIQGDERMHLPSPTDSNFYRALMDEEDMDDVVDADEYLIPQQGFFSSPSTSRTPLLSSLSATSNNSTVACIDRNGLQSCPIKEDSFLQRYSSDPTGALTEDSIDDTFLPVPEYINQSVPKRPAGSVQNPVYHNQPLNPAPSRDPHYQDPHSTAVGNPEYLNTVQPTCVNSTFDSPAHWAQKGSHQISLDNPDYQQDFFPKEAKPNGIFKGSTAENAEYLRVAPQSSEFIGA

[6] = system: A549; test: Antiproliferative activity against human A549 cells incubated for 72 hrs by MTT assay; assay type: functional, cell-based; conditions: A549, 72 h
[7] = target: T1, Epidermal growth factor receptor; test: Inhibition of EGFR in human NCI-H1975 cells assessed as reduction in EGFR phosphorylation at Tyr-1173 residues after 48 hrs by Western blot analysis; assay type: cell-based; conditions: dose 0.5-5 µM; how it was run: as §1
[8] = target: T1, Epidermal growth factor receptor; test: Inhibition of EGFR in human A431 cells assessed as reduction in EGFR phosphorylation at Tyr-1068 residues at 0.5 to 5 uM after 48 hrs by Western blot analysis; assay type: cell-based; conditions: A-431, dose 0.5-5 µM; how it was run: as §1
[9] = target: Epidermal growth factor receptor (Homo sapiens, UniProt P00533, L858R/T790M); test: Inhibition of EGFR L858R/T790M (unknown origin) by mobility shift assay
Epidermal growth factor receptor (Homo sapiens, UniProt P00533, L858R/T790M), sequence (P00533 25-1210 T790M/L858R limits assumed): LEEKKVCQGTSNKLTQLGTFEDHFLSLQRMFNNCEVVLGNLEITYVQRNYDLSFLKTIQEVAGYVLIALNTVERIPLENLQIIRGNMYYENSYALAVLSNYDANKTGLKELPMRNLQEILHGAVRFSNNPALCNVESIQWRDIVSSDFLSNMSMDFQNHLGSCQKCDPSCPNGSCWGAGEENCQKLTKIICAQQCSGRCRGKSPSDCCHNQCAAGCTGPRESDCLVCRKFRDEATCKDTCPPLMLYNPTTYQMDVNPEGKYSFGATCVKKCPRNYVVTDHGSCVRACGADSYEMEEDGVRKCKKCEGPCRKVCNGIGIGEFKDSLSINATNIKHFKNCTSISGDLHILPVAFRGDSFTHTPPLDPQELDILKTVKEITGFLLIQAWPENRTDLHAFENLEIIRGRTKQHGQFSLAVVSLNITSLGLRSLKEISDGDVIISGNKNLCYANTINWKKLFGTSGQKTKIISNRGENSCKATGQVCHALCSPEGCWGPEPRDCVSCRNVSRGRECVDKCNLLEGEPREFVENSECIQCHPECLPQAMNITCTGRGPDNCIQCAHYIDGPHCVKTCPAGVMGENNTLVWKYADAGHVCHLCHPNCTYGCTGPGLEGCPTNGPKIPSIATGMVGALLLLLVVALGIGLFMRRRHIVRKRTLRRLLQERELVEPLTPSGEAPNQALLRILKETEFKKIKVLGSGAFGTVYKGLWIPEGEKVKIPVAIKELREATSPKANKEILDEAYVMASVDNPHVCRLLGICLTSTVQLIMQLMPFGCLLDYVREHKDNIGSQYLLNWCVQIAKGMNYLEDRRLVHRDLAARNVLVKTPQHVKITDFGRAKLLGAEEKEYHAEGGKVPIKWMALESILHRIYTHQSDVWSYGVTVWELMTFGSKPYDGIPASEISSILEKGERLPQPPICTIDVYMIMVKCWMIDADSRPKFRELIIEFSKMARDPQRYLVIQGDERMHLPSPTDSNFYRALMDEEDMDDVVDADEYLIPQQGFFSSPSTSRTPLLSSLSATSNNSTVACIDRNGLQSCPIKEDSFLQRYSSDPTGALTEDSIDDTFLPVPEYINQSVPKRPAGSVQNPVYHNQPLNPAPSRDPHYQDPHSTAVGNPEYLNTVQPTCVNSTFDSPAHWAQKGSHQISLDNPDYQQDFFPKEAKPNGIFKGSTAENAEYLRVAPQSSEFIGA

[10] = target: T2, Histone deacetylase (Homo sapiens) (UniProt Q13547+O15379+Q9UBN7+Q92769+Q9UQL6+Q8WUI4+Q9BY41+Q96DB2+P56524+Q9UKV0+Q969S8); test: Inhibition of HDAC in human NCI-H1975 cells assessed as increase in histone H3 acetylation at 2.5 uM after 1 to 12 hrs by Western blot analysis; assay type: cell-based; conditions: time lower 1.0 hrs, time upper […]
[11] = target: T1, Epidermal growth factor receptor; test: Inhibition of EGFR in human NCI-H1975 cells assessed as reduction in AKT phosphorylation at S473 residues at 0.5 to 5 uM after 48 hrs by Western blot analysis; assay type: cell-based; conditions: dose 0.5-5 µM; how it was run: as §1
[12] = system: NCI-H1975; test: Induction of apoptosis in human NCI-H1975 cells assessed as necrotic cells at 0.5 uM incubated for 48 hrs by propidium iodide and annexin-V FITC staining based flow cytometry (Rvb =0.18% ); assay type: functional
[13] = system: NCI-H1975; test: Down regulation of AKT protein expression in human NCI-H1975 cells at 0.5 to 5 uM after 48 hrs by Western blot analysis; assay type: functional, cell-based; conditions: dose 0.5-5 µM; how it was run: as §1
[14] = target: Epidermal growth factor receptor (Homo sapiens, UniProt P00533, L858R); test: Inhibition of EGFR L858R (unknown origin) by mobility shift assay
Epidermal growth factor receptor (Homo sapiens, UniProt P00533, L858R), sequence (P00533 25-1210 L858R limits assumed): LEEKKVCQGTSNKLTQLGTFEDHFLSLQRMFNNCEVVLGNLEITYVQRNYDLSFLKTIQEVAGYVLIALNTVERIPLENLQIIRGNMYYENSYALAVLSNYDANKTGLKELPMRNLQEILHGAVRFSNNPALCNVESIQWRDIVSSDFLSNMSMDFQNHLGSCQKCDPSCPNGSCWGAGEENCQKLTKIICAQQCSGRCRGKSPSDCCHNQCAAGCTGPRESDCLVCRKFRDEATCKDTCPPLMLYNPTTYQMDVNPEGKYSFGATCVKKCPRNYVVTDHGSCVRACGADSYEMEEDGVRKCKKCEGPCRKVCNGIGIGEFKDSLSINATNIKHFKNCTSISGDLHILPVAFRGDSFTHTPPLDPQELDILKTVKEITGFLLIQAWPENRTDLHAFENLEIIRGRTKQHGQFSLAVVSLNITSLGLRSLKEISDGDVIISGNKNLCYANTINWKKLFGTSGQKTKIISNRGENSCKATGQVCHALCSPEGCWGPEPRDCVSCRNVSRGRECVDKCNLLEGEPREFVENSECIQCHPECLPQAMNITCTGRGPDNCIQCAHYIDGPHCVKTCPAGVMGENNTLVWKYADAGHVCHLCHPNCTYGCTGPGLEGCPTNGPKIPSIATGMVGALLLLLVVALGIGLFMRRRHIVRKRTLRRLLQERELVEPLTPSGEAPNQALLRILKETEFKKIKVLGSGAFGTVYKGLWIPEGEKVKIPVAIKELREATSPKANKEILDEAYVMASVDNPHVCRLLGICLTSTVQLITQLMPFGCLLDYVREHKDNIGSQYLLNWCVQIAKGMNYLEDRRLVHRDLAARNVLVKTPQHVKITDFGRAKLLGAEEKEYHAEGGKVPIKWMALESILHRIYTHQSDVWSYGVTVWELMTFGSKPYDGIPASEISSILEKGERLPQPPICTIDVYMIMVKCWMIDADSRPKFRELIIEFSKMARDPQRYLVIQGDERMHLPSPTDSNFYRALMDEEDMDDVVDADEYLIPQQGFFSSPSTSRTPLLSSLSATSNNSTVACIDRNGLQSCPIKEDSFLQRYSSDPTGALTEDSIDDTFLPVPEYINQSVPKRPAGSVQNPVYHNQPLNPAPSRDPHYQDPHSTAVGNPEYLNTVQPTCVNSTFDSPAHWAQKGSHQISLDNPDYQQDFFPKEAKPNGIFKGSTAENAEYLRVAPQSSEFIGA

[15] = system: NCI-H1975; test: Induction of apoptosis in human NCI-H1975 cells assessed as late apoptotic cells at 5 uM incubated for 48 hrs by propidium iodide and annexin-V FITC staining based flow cytometry (Rvb =4.20 %); assay type: functional
[16] = target: T2, Histone deacetylase (Homo sapiens); test: Inhibition of HDAC in human NCI-H1975 cells assessed as increase in histone H3 acetylation after 48 hrs by Western blot analysis; assay type: cell-based; conditions: dose 0.5-5 µM; how it was run: as §1
[17] = target: T1, Epidermal growth factor receptor; test: Inhibition of EGFR (unknown origin) by mobility shift assay
[18] = system: SK-BR-3; test: Antiproliferation activity against human SK-BR-3 cells incubated for 72 hrs by MTT assay; assay type: functional, cell-based; conditions: SK-BR-3, 72 h
How it was run: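 MTT assay. About 0.5–1 × 10⁴ cells/well were pre-incubated 12 h at 37 °C in 5% CO₂, then exposed to a concentration series of compound for 72 h. Formazan was dissolved in DMSO and absorbance read at 490 nm. Three wells per condition, three independent experiments. IC50 is the mean ± SD from the dose-response curves.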

[19] = target: Histone deacetylase 1 (Homo sapiens, UniProt Q13547); test: Inhibition of HDAC1 (unknown origin)
Histone deacetylase 1, sequence (Q13547 whole entry): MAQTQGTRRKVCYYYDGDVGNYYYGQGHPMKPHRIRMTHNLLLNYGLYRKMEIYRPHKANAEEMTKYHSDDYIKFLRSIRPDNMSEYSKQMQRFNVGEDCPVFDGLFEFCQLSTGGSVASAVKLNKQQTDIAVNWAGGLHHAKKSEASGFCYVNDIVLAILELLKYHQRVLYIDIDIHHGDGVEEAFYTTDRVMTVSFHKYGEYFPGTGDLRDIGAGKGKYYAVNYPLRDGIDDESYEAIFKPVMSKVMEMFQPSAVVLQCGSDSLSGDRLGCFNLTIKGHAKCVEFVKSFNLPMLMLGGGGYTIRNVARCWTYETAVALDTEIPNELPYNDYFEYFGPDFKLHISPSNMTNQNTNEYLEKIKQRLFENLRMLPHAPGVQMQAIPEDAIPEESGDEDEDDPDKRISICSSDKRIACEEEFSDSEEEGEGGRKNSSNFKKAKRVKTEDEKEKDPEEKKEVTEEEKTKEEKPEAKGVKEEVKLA

[20] = system: NCI-H1975; test: Induction of apoptosis in human NCI-H1975 cells assessed as increase in cleaved-PARP level at 0.5 to 5 uM after 48 hrs by Western blot analysis; assay type: functional, cell-based; conditions: dose 0.5-5 µM; how it was run: as §1
[21] = system: NCI-H1975; test: Induction of apoptosis in human NCI-H1975 cells assessed as necrotic cells at 5 uM incubated for 48 hrs by propidium iodide and annexin-V FITC staining based flow cytometry (Rvb =0.18% ); assay type: functional
[22] = system: NCI-H1975; test: Induction of apoptosis in human NCI-H1975 cells assessed as increase in cleaved-caspase 7 level at 0.5 to 5 uM after 48 hrs by Western blot analysis; assay type: functional, cell-based; conditions: dose 0.5-5 µM; how it was run: as §1
[23] = system: NCI-H1975; test: Induction of apoptosis in human NCI-H1975 cells assessed as increase in cleaved-caspase 3 level at 0.5 to 5 uM after 48 hrs by Western blot analysis; assay type: functional, cell-based; conditions: dose 0.5-5 µM; how it was run: as §1
[24] = system: NCI-H1975; test: Induction of apoptosis in human NCI-H1975 cells assessed as late apoptotic cells at 0.5 uM incubated for 48 hrs by propidium iodide and annexin-V FITC staining based flow cytometry (Rvb =4.20 %); assay type: functional
[25] = target: T1, Epidermal growth factor receptor; test: Inhibition of EGFR in human A431 cells assessed as reduction in EGFR phosphorylation at Tyr-1173 residues at 0.5 to 5 uM after 48 hrs by Western blot analysis; assay type: cell-based; conditions: A-431, dose 0.5-5 µM; how it was run: as §1
[26] = system: FHC; test: Cytotoxicity against human FHC cells assessed as reduction of cell viability incubated for 72 hrs by MTT assay; assay type: ADME, cell-based
[27] = system: NCI-H838; test: Antiproliferation activity against human NCI-H838 cells incubated for 72 hrs by MTT assay; assay type: functional, cell-based; conditions: NCI-H838, 72 h
[28] = system: A-431; test: Antiproliferative activity against human A431 cells incubated for 72 hrs by MTT assay; assay type: functional, cell-based; conditions: A-431, 72 h
[29] = system: NCI-H1975; test: Induction of apoptosis in human NCI-H1975 cells assessed as early apoptotic cells at 5 uM incubated for 48 hrs by propidium iodide and annexin-V FITC staining based flow cytometry (reference value: 6.67 %); assay type: functional
[30] = target: Receptor tyrosine-protein kinase erbB-2 (Homo sapiens, UniProt P04626); test: Inhibition of HER2 (unknown origin) by mobility shift assay
How it was run: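 In vitro kinase activity was measured by mobility shift assay, run by a contract provider.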

[31] = cells; assay type: cell-based; conditions: BaF3, 72 h

For `C=CC(=O)Nc1cc2c(Nc3ccc(F)c(Cl)c3)ncnc2cc1OCc1cn(CCCC(=O)NO)nn1`, which IC50 [1] is on record?
Its IC50 is 1820 nM.

And the viability at 0.5 µM [2]?
The viability at 0.5 µM was 62.6%.

And the Activity [3]?
Its Activity is “Active”.

What about the Activity [4] of the same compound?
Its Activity is “Dose-dependent effect”.

What about the inhibition [5] of the same compound?
The inhibition was “Dose-dependent effect”.

And the IC50 [6]?
The IC50 was over 50000 nM.

And the inhibition [7]?
Its inhibition is “Dose-dependent effect”.

And the inhibition [8]?
The inhibition was “Active”.

What about the IC50 [9] of the same compound?
The IC50 was 1.5 nM.

And the inhibition [10]?
Its inhibition is “Active”.

What about the inhibition [11] of the same compound?
Its inhibition is “Active”.

And the Activity [12]?
Its Activity is 0.08%.

And the Activity [13]?
Its Activity is “Active”.

And the IC50 [14]?
The IC50 was 1.1 nM.

What about the Activity [15] of the same compound?
Its Activity is 18.07%.

What about the inhibition [16] of the same compound?
The inhibition was “Dose-dependent effect”.

And the IC50 [17]?
The IC50 was 0.35 nM.

What about the IC50 [18] of the same compound?
Its IC50 is 30800 nM.

And the IC50 [19]?
Its IC50 is 75 nM.

What about the Activity [20] of the same compound?
Its Activity is “Active”.

And the Activity [21]?
Its Activity is 0.57%.

What about the Activity [22] of the same compound?
The Activity was “Active”.

What about the Activity [23] of the same compound?
Its Activity is “Active”.

And the Activity [24]?
The Activity was 13.07%.

And the inhibition [25]?
The inhibition was “Active”.

What about the IC50 [26] of the same compound?
The IC50 was over 25000 nM.

And the IC50 [27]?
Its IC50 is over 50000 nM.

What about the IC50 [28] of the same compound?
Its IC50 is 20600 nM.

What about the Activity [29] of the same compound?
Its Activity is 35.22%.

And the IC50 [30]?
Its IC50 is 5.7 nM.

What about the IC50 [31] of the same compound?
Its IC50 is 7610 nM.
